For series [1], the system named is BXPC-3. The series can be described thus: Antiproliferation activity against human BxPC3 cells assessed as reduction in cell viability at 2.5 uM incubated for 48 hrs by MTT assay relative to control. Type of series: functional. In short, it runs like this:
(§1)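 Single-concentration screen at 2.5 μM against BxPc3 and Mia-capa2 pancreatic cancer cells. Read-out is percent growth inhibition.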
A general note: Formazan colour is commonly taken as a measure of viable cells.

In series [2] the test system is MIA PaCa-2. Put plainly: Antiproliferation activity against human MIAPaCa2 cells assessed as reduction in cell viability at 2.5 uM incubated for 48 hrs by MTT assay relative to control. It counts as functional. The gist of the method: as §1
Series [3] has as its target Bromodomain-containing protein 4 (Homo sapiens, UniProt O60885). The series can be described thus: Inhibition of BRD4 bromodomain1 (unknown origin) using peptide histone H4 (SGRGACKGGACKGLGAC-KGGAACKRHGSGSK-biotin) as substrate incubated for 15 mins followed by substrate addition measured after 1 hr by alphascreen assay. For orientation: In Alpha technology, singlet oxygen from a donor bead excites a nearby acceptor bead.

Series [4] deals with HCT-116. The series can be described thus: Antiproliferation activity against human HCT116 cells assessed as reduction in cell viability at 2 uM incubated for 48 hrs by MTT assay relative to control. Type of series: functional. The gist of the method:
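HCT116 colon cancer cells screened at a single 2.0 μM concentration. Read-out is percent growth inhibition.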

For series [5], the system named is HCT-116. The series can be described thus: Antiproliferation activity against human HCT116 cells assessed as reduction in cell viability incubated for 48 hrs by MTT assay. It counts as functional, cell-based. To be noted: HCT-116, 48 h. In short, it runs like this:
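HCT116 cells treated across a concentration gradient. IC50 was taken from dose–response curves, reported as mean ± SD of at least three independent experiments.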

Series [6] deals with CT26. Put plainly: Antitumor activity against […] xenografted in C57BL/6 mouse assessed as tumor suppression at 10 mg/kg, iv administered for 14 days and measured every two days relative to control. Type of series: functional. To be noted: C57BL/6, CT26, iv, 336 h, time 14 day, read-out: GI.
Series [7] deals with CT26. Put plainly: Antitumor activity against mouse CT26 cells xenografted in C57BL/6 mouse assessed as tumor suppression at 20 mg/kg, ip administered for 14 days and measured every two days relative to control. To be noted: C57BL/6, CT26, ip, 336 h, read-out: GI.
Series [8] has as its system CT26. Put plainly: Anticancer activity against mouse CT26 cells xenografted in C57BL/6 mouse assessed as upregulation in HEXIM1 expression at 20 mg/kg, ip administered for 14 days by hematoxylin staining based immunohistochemical analysis. To be noted: time 14.0 day.
The subject of series [9] is HCT-116. Put plainly: Induction of cell cycle arrest in human HCT116 cells assessed as accumulation at G0/G1 phase at 0.16 uM incubated for 48 hrs by flow cytometry. It counts as functional, cell-based. The gist of the method: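 HCT116 cells exposed to 0.16 μM for 48 h. Cell cycle phase distribution was measured, including the G0/G1 fraction.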
A general note: In flow cytometry, cells or beads pass a laser one at a time.

In series [10] the test system is CT26. The series can be described thus: Anticancer activity against mouse CT26 cells xenografted in C57BL/6 mouse assessed as decrease in c-myc expression at 20 mg/kg, ip administered for 14 days by hematoxylin staining based immunohistochemical analysis. To be noted: time 14.0 day.
The test system of series [11] is HCT-116. Put plainly: Induction of apoptosis in human HCT116 cells assessed as decrease in Bcl2 protein expression level at 1 uM incubated for 48 hrs by western blot analysis. It counts as functional, cell-based. In short, it runs like this:
(§2)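 HCT116 cells treated at 1 μM for 48 h. Bcl-2, HEXIM1, BRD4 and c-Myc protein levels were measured by western blot.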

Series [12] relates to CT26. The series can be described thus: Antitumor activity against […] xenografted in C57BL/6 mouse assessed as tumor suppression at 5 mg/kg, iv administered for 14 days and measured every two days relative to control. Type of series: functional. To be noted: C57BL/6, CT26, iv, 336 h, time 14 day, read-out: GI.
Series [13] deals with CT26. The series can be described thus: Anticancer activity against mouse CT26 cells xenografted in C57BL/6 mouse assessed as decrease in […] expression at 20 mg/kg, ip administered for 14 days by hematoxylin staining based immunohistochemical analysis. To be noted: time 14.0 day.
The subject of series [14] is HCT-116. Put plainly: Induction of apoptosis in human HCT116 cells assessed as upregulation of HEXIM1 protein expression at 1 uM incubated for 48 hrs by western blot analysis. Type of series: functional, cell-based. In short, it runs like this:
as §2

Series [15] in a line: Toxicity in C57BL/6 mouse xenografted with mouse CT26 cells assessed as body weight at 20 mg/kg, ip administered for 14 days and measured every two days. To be noted: in vivo, 336 h.
The subject of series [16] is CT26. The series can be described thus: Anticancer activity against […] xenografted in C57BL/6 mouse assessed as cell morphological changes measured at 20 mg/kg, iv administered for 14 days by hematoxylin staining based immunohistochemical analysis. It counts as functional, organism-based. To be noted: time 14.0 day.
In series [17] the test system is HCT-116. The series can be described thus: Induction of apoptosis in human HCT116 cells assessed as activation of downstream effector Caspase 3 at 1 uM incubated for 48 hrs by western blot analysis. It counts as functional, cell-based.
For series [18], the system named is HCT-116. The series can be described thus: Antiproliferation activity against human HCT116 cells assessed as reduction in cell viability for 12 days by crystal violet staining based plate clone-forming analysis. It counts as functional. To be noted: dose microM 0.008-0.165, time 12.0 day. The gist of the method: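 Plate colony-formation assay in HCT116 cells with 12 days of compound exposure at several concentrations.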

The test system of series [19] is HCT-116. The series can be described thus: Induction of apoptosis in human HCT116 cells assessed as downregulation of c-myc protein expression at 1 uM incubated for 48 hrs by western blot analysis. It counts as functional, cell-based. In short, it runs like this:
as §2

The test system of series [20] is CT26. The series can be described thus: Antitumor activity against […] xenografted in C57BL/6 mouse assessed as tumor suppression at 13.6 mg/kg, iv administered for 14 days and measured every two days relative to control. It counts as functional. To be noted: C57BL/6, CT26, iv, 336 h, time 14 day, read-out: GI.
In series [21] the test system is HCT-116. Put plainly: Induction of apoptosis in human HCT116 cells assessed as upregulation of BRD4 expression at 1 uM incubated for 48 hrs by western blot analysis. It counts as functional, cell-based. The gist of the method:
as §2

For orientation: IC50 means the concentration needed to halve the response being measured.

The source made the active and inactive calls. The calls are words filed in the database; no cut-off is given here. Bounds are passed on as bounds.

As to `CCS(=O)(=O)Nc1ccc(Oc2ccc(F)cc2F)c(-c2cn(C)c(=O)c3[nH]ccc23)c1` [MIVEBRESIB], the Activity in [1] is 36.8%; in [2] it was 64.3%; in series [4] it was 69.5%. In addition, the IC50 in series [3] was 2.5 nM; in series [5], 550 nM.

For `Cc1sc2c(c1C)C(c1ccc(Cl)cc1)=N[C@@H](CC(=O)OC(C)(C)C)c1nnc(C)n1-2`, the Activity in series [1] came out at 9.1%; in series [2], 56.2%; in [4] it was 23.2%. Also, the 50% inhibitory concentration (IC50) in [5] turned out to be 4210 nM.

As to `Cc1noc(C)c1-c1ccc2c(c1)C(c1ccccc1)N(Cc1cn(CCOCCn3cc(CN4C(=O)Nc5ccc(-c6c(C)noc6C)cc5C4c4ccccc4)nn3)nn1)C(=O)N2` (stereo not drawn), the Activity in [1] amounted to 52.1%; in series [2] it was 54.4%; in series [4] it was 55.6%. Also, the IC50 in series [3] was under 2.1 nM.

Consider `Cc1noc(C)c1-c1ccc2c(c1)C(c1ccccc1)N(Cc1cn(CCOCCOCCOCCn3cc(CN4C(=O)N(C)c5ccc(-c6c(C)noc6C)cc5C4c4ccccc4)nn3)nn1)C(=O)N2C` (stereo not drawn), for which, in series [6], the inhibition in vivo at 10 mg/kg came out at 33.8%. In addition, in [7], the inhibition in vivo at 20 mg/kg was 56.1%. In addition, the outcome in [8], in [9], in series [10], in series [11], in [13] and in series [14] was Active. For the same molecule, the outcome in series [16], in [17], in series [19] and in [21] was Active. Further, the Activity was 61.3% in series [1], 68.4% in [2], “Non-Toxic” in [15] and 83.6% in series [4]. Besides, the inhibition in vivo at 5 mg/kg in series [12] amounted to 68%. The IC50 in series [3] amounted to 7.7 nM; in series [5], 162 nM. Further, the inhibition entry in [18] is “Dose-dependent effect”. For the same molecule, in [20], the inhibition in vivo at 13.6 mg/kg came to 11.5%.

`Cc1noc(C)c1-c1ccc2c(c1)C(c1ccccc1)N(CCCCN1C(=O)N(C)c3ccc(-c4c(C)noc4C)cc3C1c1ccccc1)C(=O)N2C` (stereo not drawn): the values for the Activity in [1], in series [2] and in series [4] were 46.4%, 68.2% and 59.3%, respectively. Further, the concentration for half-maximal inhibition (IC50) in series [3] was found to be 13 nM.

Regarding `Cc1noc(C)c1-c1ccc2c(c1)C(c1ccccc1)N(CCOCCOCCN1C(=O)N(C)c3ccc(-c4c(C)noc4C)cc3C1c1ccccc1)C(=O)N2C` (stereo not drawn), the Activity stood at 7.1% in series [1], 67.3% in series [2] and 43.4% in [4]. In series [3], the IC50 came to 31 nM.

For the molecule `Cc1noc(C)c1-c1ccc2c(c1)C(c1ccccc1)N(Cc1cn(CCCCCCn3cc(CN4C(=O)Nc5ccc(-c6c(C)noc6C)cc5C4c4ccccc4)nn3)nn1)C(=O)N2` (stereo not drawn), the Activity in series [1] came out at 37.1%; in series [2], 57.2%; in [4] it was 60.1%. The molecule also yielded an IC50 in series [3] of under 2.1 nM.

`Cc1noc(C)c1-c1ccc2c(c1)C(c1ccccc1)N(Cc1cn(CCn3cc(CN4C(=O)Nc5ccc(-c6c(C)noc6C)cc5C4c4ccccc4)nn3)nn1)C(=O)N2` (stereo not drawn): the figures for the Activity in [1], in series [2] and in [4] were 53%, 62.2% and 60.3%, respectively. Moreover, the IC50 in series [3] is under 2.1 nM.

Consider `Cc1noc(C)c1-c1ccc2c(c1)C(c1ccccc1)NC(=O)N2C` (stereo not drawn), for which, in series [7], the inhibition in vivo at 20 mg/kg stood at 11.5%. Further, the result in [9], in series [11] and in [19] was Active. The Activity in [1] amounted to 11.2%; in series [2], 59.1%; in [4] it was 14%. The IC50 in series [3] worked out at 32 nM; in series [5] it was 3340 nM. In addition, the inhibition result in series [18] is “Active”.

Take `Cc1noc(C)c1-c1ccc2c(c1)C(c1ccccc1)N(CCOCCOCCOCCN1C(=O)N(C)c3ccc(-c4c(C)noc4C)cc3C1c1ccccc1)C(=O)N2C` (stereo not drawn): the results for the Activity in [1], in series [2] and in series [4] were 42.1%, 73.4% and 35.3%, respectively. The molecule also came in with an IC50 in series [3] of 19 nM.

For the molecule `Cc1noc(C)c1-c1ccc2c(c1)C(c1ccccc1)N(CCCCCCN1C(=O)N(C)c3ccc(-c4c(C)noc4C)cc3C1c1ccccc1)C(=O)N2C` (stereo not drawn), the Activity is listed as 44% in series [1], 70.9% in series [2] and 59.7% in series [4]. For the same molecule, the results for the 50% inhibitory concentration (IC50) in series [3] and in [5] were 42 nM and 1100 nM, respectively.

Consider `Cc1noc(C)c1-c1ccc2c(c1)C(c1ccccc1)N(Cc1cn(CCOCCOCCn3cc(CN4C(=O)Nc5ccc(-c6c(C)noc6C)cc5C4c4ccccc4)nn3)nn1)C(=O)N2` (stereo not drawn), for which the figures for the Activity in [1], in series [2] and in [4] were 21.8%, 63.2% and 60.5%, respectively. This molecule yielded an IC50 in series [3] of under 2.1 nM.

As to `Cc1noc(C)c1-c1ccc2c(c1)C(c1ccccc1)N(CCCCCN1C(=O)N(C)c3ccc(-c4c(C)noc4C)cc3C1c1ccccc1)C(=O)N2C` (stereo not drawn), the Activity in [1] was found to be 27.9%; in series [2] it was 71.3%; in [4], 52%. The same molecule had a 50% inhibitory concentration (IC50) in series [3] of 56 nM.

As for `Cc1noc(C)c1-c1ccc2c(c1)C(c1ccccc1)N(Cc1cn(CCOCCn3cc(CN4C(=O)N(C)c5ccc(-c6c(C)noc6C)cc5C4c4ccccc4)nn3)nn1)C(=O)N2C` (stereo not drawn), the Activity was 23.2% in [1], 64% in series [2] and 49.6% in series [4]. The molecule further gave a 50% inhibitory concentration (IC50) in series [3] of 4.2 nM.

Turning to `Cc1noc(C)c1-c1ccc2c(c1)C(c1ccccc1)N(Cc1cn(CCOCCOCCOCCn3cc(CN4C(=O)Nc5ccc(-c6c(C)noc6C)cc5C4c4ccccc4)nn3)nn1)C(=O)N2` (stereo not drawn), the Activity in [1] was 42.2%; in [2], 66.4%; in series [4], 60.4%. In series [3], the half-maximal inhibitory concentration (IC50) is under 2.1 nM.

Regarding `Cc1noc(C)c1-c1ccc2c(c1)C(c1ccccc1)N(CCCCCCCCCCN1C(=O)N(C)c3ccc(-c4c(C)noc4C)cc3C1c1ccccc1)C(=O)N2C` (stereo not drawn), the Activity is on record as 45.2% in [1], 65.2% in [2] and 48.8% in series [4].

Values taken from ChEMBL document CHEMBL4725468, “Identification of 3,5-Dimethylisoxazole Derivatives as BRD4 Inhibitors for the Treatment of Colorectal Cancer” (ACS Med Chem Lett, 2020).
